From ChEMBL document CHEMBL4350958, “Rational Design of Short Peptide Variants by Using Kunitzin-RE, an Amphibian-Derived Bioactivity Peptide, for Acquired Potent Broad-Spectrum Antimicrobial and Improved Therapeutic Potential of Commensalism Coinfection of Pathogens” (J Med Chem, 2019)

Experiments:
Candida albicans [1] = assay: Antifungal activity against Candida albicans cgmcc2.2086 measured after 48 hrs in presence of MgCl by broth microdilution method; assay type: functional; settings: cgmcc2.2086, 48 h
[2] = test system: Staphylococcus epidermidis; assay: Bactericidal activity against Staphylococcus epidermidis ATCC 12228 incubated for 24 hrs followed by replating on agar plate and measured after overnight incubation; assay type: functional; settings: ATCC 12228, 24 h, read-out: MBC>99.9
In short: (§1)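 Mid-log bacteria diluted in MHB to (0.5–1) × 10^5 CFU/mL and mixed 1:1 with peptide serially diluted in 0.2% BSA. After 24 h at 37 °C, 50 μL of each mixture was plated on agar and incubated overnight. MBC taken as the lowest concentration killing >99.9% of cells. At least three independent experiments, each with three technical replicates.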

[3] = Cytotoxicity against mouse RAW264.7 cells assessed as cell viability at 2 to 64 uM measured after 18 to 24 hrs by MTT assay relative to control; assay type: cell-based; settings: RAW264.7 cells, read-out: Activity
In short: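 MTT assay: RAW264.7 cells seeded at 1.0–2.0×10^4 per well and exposed to peptide (2–64 µM) for 18–24 h at 37 °C in 5% CO2. MTT (0.5 mg/mL) added for 4 h, formazan dissolved in DMSO, read at 570 nm. At least three independent experiments with triplicate wells.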

Escherichia coli [4] = assay: Bactericidal activity against Escherichia coli ATCC 25922 incubated for 24 hrs followed by replating on agar plate and measured after overnight incubation; assay type: functional; settings: ATCC 25922, 24 h, read-out: MBC>99.9
In short: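 After the 24 h, 37 °C MHB microdilution (0.5–1 × 10^5 CFU mL−1 inoculum, peptides diluted in 0.2% BSA), 50 μL from each well was plated on agar and incubated overnight. MBC was taken as the lowest concentration killing >99.9% of cells. Three or more independent experiments, each with triplicate technical replicates.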

Escherichia coli [5] = assay: Bactericidal activity against Escherichia coli K88 incubated for 24 hrs followed by replating on agar plate and measured after overnight incubation; assay type: functional; settings: K88, 24 h, read-out: MBC>99.9; in short: as §1
Staphylococcus aureus [6] = assay: Bactericidal activity against Staphylococcus aureus ATCC 29213 incubated for 24 hrs followed by replating on agar plate and measured after overnight incubation; assay type: functional; settings: ATCC 29213, 24 h, read-out: MBC>99.9
In short: (§2)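 After the 24 h, 37 °C MHB microdilution MIC assay, 50 μL from each well was plated on agar and incubated overnight. MBC taken as lowest peptide concentration killing >99.9% of cells. At least three independent experiments, each with three technical replicates.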

Staphylococcus aureus [7] = assay: Antibacterial activity against methicillin-resistant Staphylococcus aureus ATCC 43300 measured after 24 hrs; assay type: functional; settings: ATCC 43300, 24 h
In short: (§3)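 Broth microdilution modified from NCCLS. Mid-log bacteria at (0.5–1) × 10^5 CFU mL−1 in MHB, mixed with peptides serially diluted in 0.2% BSA. Incubated 24 h at 37 °C, read at A492. MIC taken as lowest concentration giving 95% growth inhibition. At least three independent experiments, each with three technical replicates.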

Escherichia coli [8] = assay: Bactericidal activity against Escherichia coli UB1005 incubated for 24 hrs followed by replating on agar plate and measured after overnight incubation; assay type: functional; settings: UB1005, 24 h, read-out: MBC>99.9; in short: as §1
Candida albicans [9] = assay: Antifungal activity against Candida albicans cgmcc2.2086 measured after 48 hrs in presence of CaCl by broth microdilution method; assay type: functional; settings: cgmcc2.2086, 48 h
[10] = Therapeutic index, ratio of MHC10 for hemolytic activity in human RBC to MIC95 against Staphylococcus epidermidis ATCC 12228; assay type: toxicity; settings: human red blood cells (erythrocytes), read-out: TI
In short: (§4)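 Therapeutic index = MHC divided by MIC. MHC is the lowest concentration giving >10% lysis of human RBC (1 h, 37 °C, 1-128 µM, A576). MIC is 95% growth inhibition by broth microdilution: bacteria in MHB 24 h at 37 °C; Candida in MOPS-buffered RPMI 1640 at (0.5–1) × 10^3 CFU mL−1, 48 h at 28 °C.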

Candida albicans [11] = assay: Antifungal activity against Candida albicans cgmcc2.2086 measured after 48 hrs in presence of KCl by broth microdilution method; assay type: functional; settings: cgmcc2.2086, 48 h
Candida albicans [12] = assay: Antifungal activity against Candida albicans cgmcc2.2086 measured after 48 hrs by broth microdilution method; assay type: functional; settings: cgmcc2.2086, 48 h
In short: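 Modified CLSI M27-A2 microdilution. Yeast colonies were diluted in MOPS-buffered RPMI 1640 to a final (0.5–1) × 10^3 CFU mL−1 and mixed with an equal volume of peptide serially diluted in 0.2% BSA. After 48 h at 28 °C, MIC was read at A492 as the lowest concentration inhibiting 95% of growth. At least three independent experiments, each with three technical replicates.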

Staphylococcus aureus [13] = assay: Bactericidal activity against methicillin-resistant Staphylococcus aureus ATCC 43300 incubated for 24 hrs followed by replating on agar plate and measured after overnight incubation; assay type: functional; settings: ATCC 43300, 24 h, read-out: MBC>99.9; in short: as §2
[14] = test system: Staphylococcus epidermidis; assay: Antibacterial activity against Staphylococcus epidermidis ATCC 12228 measured after 24 hrs; assay type: functional; settings: ATCC 12228, 24 h
In short: (§5)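 Broth microdilution adapted from NCCLS. Mid-log bacteria were diluted in MHB to a final (0.5–1) × 10^5 CFU mL−1. Peptides were serially diluted in 0.2% BSA and mixed with an equal volume of cells. After 24 h at 37 °C, MIC was read at A492 as the lowest concentration inhibiting 95% of growth. At least three independent experiments, each with three technical replicates.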

Staphylococcus aureus [15] = assay: Antibacterial activity against Staphylococcus aureus ATCC 25923 measured after 24 hrs; assay type: functional; settings: ATCC 25923, 24 h; in short: as §3
[16] = Therapeutic index, ratio of MHC10 for hemolytic activity in human RBC to MIC95 against methicillin-resistant Staphylococcus aureus ATCC 43300; assay type: toxicity; settings: human red blood cells (erythrocytes), read-out: TI; in short: as §4
Salmonella typhimurium [17] = assay: Bactericidal activity against Salmonella typhimurium C7731 incubated for 24 hrs followed by replating on agar plate and measured after overnight incubation; assay type: functional, Salmonella enterica subsp. enterica serovar Typhimurium; settings: Salmonella enterica, C7731, 24 h; read-out: MBC>99.9; in short: as §1
Escherichia coli [18] = assay: Antibacterial activity against Escherichia coli K99 measured after 24 hrs; assay type: functional; settings: K99, 24 h; in short: as §5
Staphylococcus aureus [19] = assay: Antibacterial activity against Staphylococcus aureus ATCC 29213 measured after 18 to 24 hrs in presence of NH4Cl; assay type: functional
In short: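 MIC broth microdilution (MHB, 0.2% BSA peptide diluent, A492, 95% inhibition) run in the presence of physiological salts at final concentrations of 6 μM NH4Cl or 8 μM ZnCl2. Three independent assays, each with three technical replicates.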

Salmonella typhimurium [20] = assay: Antibacterial activity against Salmonella typhimurium ATCC 14028 measured after 24 hrs; assay type: functional, Salmonella enterica subsp. enterica serovar Typhimurium; settings: Salmonella enterica, ATCC 14028, 24 h; in short: as §5
Staphylococcus aureus [21] = assay: Antibacterial activity against Staphylococcus aureus ATCC 29213 measured after 18 to 24 hrs in presence of NaCl; assay type: functional
Escherichia coli [22] = assay: Antibacterial activity against Escherichia coli ATCC 25922 measured after 18 to 24 hrs in presence of MgCl2; assay type: functional
[23] = Therapeutic index, ratio of MHC10 for hemolytic activity in human RBC to MIC95 against Candida parapsilosis cgmcc2.3989; assay type: toxicity; settings: human red blood cells (erythrocytes), read-out: TI; in short: as §4

## H-AARIILRLRFR-NH2
Candida albicans [1]
  MIC95: 8 µM
[2]
  MBC: 4 µM
[3]
  viability at up to 64 µM: 90 to 100%
Escherichia coli [4]
  MBC: 8 µM
Escherichia coli [5]
  MBC: 8 µM
Staphylococcus aureus [6]
  MBC: 4 µM
Staphylococcus aureus [7]
  MIC95: 2 µM
Escherichia coli [8]
  MBC: 8 µM
Candida albicans [9]
  MIC95: 32 µM
[10]
  selectivity ratio: 128
Candida albicans [11]
  MIC95: 8 µM
Candida albicans [12]
  MIC95: 8 µM
Staphylococcus aureus [13]
  MBC: 4 µM
[14]
  MIC95: 2 µM
Staphylococcus aureus [15]
  MIC95: 2 µM
[16]
  selectivity ratio: 128
Salmonella typhimurium [17]
  MBC: 8 µM
Escherichia coli [18]
  MIC95: 2 µM
Staphylococcus aureus [19]
  MIC95: 2 µM
Salmonella typhimurium [20]
  MIC95: 4 µM
Staphylococcus aureus [21]
  MIC95: 16 µM
Escherichia coli [22]
  MIC95: 16 µM
[23]
  selectivity ratio: 50.8

## H-AARIILRRRFR-NH2
Candida albicans [1]
  MIC95: > 128 µM
[2]
  MBC: 32 µM
[3]
  viability at up to 64 µM: 90 to 100%
Escherichia coli [4]
  MBC: 16 µM
Escherichia coli [5]
  MBC: 32 µM
Staphylococcus aureus [6]
  MBC: 32 µM
Staphylococcus aureus [7]
  MIC95: 16 µM
Escherichia coli [8]
  MBC: 64 µM
Candida albicans [9]
  MIC95: > 128 µM
[10]
  selectivity ratio: 13.4
Candida albicans [11]
  MIC95: 128 µM
Candida albicans [12]
  MIC95: 128 µM
Staphylococcus aureus [13]
  MBC: 64 µM
[14]
  MIC95: 16 µM
Staphylococcus aureus [15]
  MIC95: 32 µM
[16]
  selectivity ratio: 13.4
Salmonella typhimurium [17]
  MBC: 16 µM
Escherichia coli [18]
  MIC95: 8 µM
Staphylococcus aureus [19]
  MIC95: 16 µM
Salmonella typhimurium [20]
  MIC95: 32 µM
Staphylococcus aureus [21]
  MIC95: 128 µM
Escherichia coli [22]
  MIC95: 64 µM
[23]
  selectivity ratio: 3.17

## H-AARIILRTRFR-NH2
Candida albicans [1]
  MIC95: > 128 µM
[2]
  MBC: 32 µM
[3]
  viability at up to 64 µM: 90 to 100%
Escherichia coli [4]
  MBC: 16 µM
Escherichia coli [5]
  MBC: 8 µM
Staphylococcus aureus [6]
  MBC: 32 µM
Staphylococcus aureus [7]
  MIC95: 16 µM
Escherichia coli [8]
  MBC: 8 µM
Candida albicans [9]
  MIC95: > 128 µM
[10]
  selectivity ratio: 16
Candida albicans [11]
  MIC95: > 128 µM
Candida albicans [12]
  MIC95: 128 µM
Staphylococcus aureus [13]
  MBC: 32 µM
[14]
  MIC95: 16 µM
Staphylococcus aureus [15]
  MIC95: 16 µM
[16]
  selectivity ratio: 16
Salmonella typhimurium [17]
  MBC: 32 µM
Escherichia coli [18]
  MIC95: 4 µM
Staphylococcus aureus [19]
  MIC95: 16 µM
Salmonella typhimurium [20]
  MIC95: 16 µM
Staphylococcus aureus [21]
  MIC95: > 128 µM
Escherichia coli [22]
  MIC95: 128 µM
[23]
  selectivity ratio: 4

## H-AARIILRWFRR-NH2
Candida albicans [1]
  MIC95: 16 µM
[2]
  MBC: 4 µM
[3]
  viability at up to 64 µM: 90 to 100%
Escherichia coli [4]
  MBC: 2 µM
Escherichia coli [5]
  MBC: 4 µM
Staphylococcus aureus [6]
  MBC: 8 µM
Staphylococcus aureus [7]
  MIC95: 8 µM
Escherichia coli [8]
  MBC: 4 µM
Candida albicans [9]
  MIC95: 32 µM
[10]
  selectivity ratio: 53.8
Candida albicans [11]
  MIC95: 8 µM
Candida albicans [12]
  MIC95: 8 µM
Staphylococcus aureus [13]
  MBC: 8 µM
[14]
  MIC95: 2 µM
Staphylococcus aureus [15]
  MIC95: 8 µM
[16]
  selectivity ratio: 53.8
Salmonella typhimurium [17]
  MBC: 8 µM
Escherichia coli [18]
  MIC95: 2 µM
Staphylococcus aureus [19]
  MIC95: 4 µM
Salmonella typhimurium [20]
  MIC95: 4 µM
Staphylococcus aureus [21]
  MIC95: 32 µM
Escherichia coli [22]
  MIC95: 2 µM
[23]
  selectivity ratio: 50.8

## H-AARIILRWRFR-NH2
Candida albicans [1]
  MIC95: 16 µM
[2]
  MBC: 4 µM
[3]
  viability at up to 64 µM: 90 to 100%
Escherichia coli [4]
  MBC: 4 µM
Escherichia coli [5]
  MBC: 4 µM
Staphylococcus aureus [6]
  MBC: 2 µM
Staphylococcus aureus [7]
  MIC95: 1 µM
Escherichia coli [8]
  MBC: 4 µM
Candida albicans [9]
  MIC95: 32 µM
[10]
  selectivity ratio: 215
Candida albicans [11]
  MIC95: 8 µM
Candida albicans [12]
  MIC95: 8 µM
Staphylococcus aureus [13]
  MBC: 1 µM
[14]
  MIC95: 1 µM
Staphylococcus aureus [15]
  MIC95: 2 µM
[16]
  selectivity ratio: 215
Salmonella typhimurium [17]
  MBC: 4 µM
Escherichia coli [18]
  MIC95: 2 µM
Staphylococcus aureus [19]
  MIC95: 2 µM
Salmonella typhimurium [20]
  MIC95: 2 µM
Staphylococcus aureus [21]
  MIC95: 4 µM
Escherichia coli [22]
  MIC95: 4 µM
[23]
  selectivity ratio: 50.8
